Data taken from ChEMBL document CHEMBL1140859, “Design and synthesis of some thiazolyl and thiadiazolyl derivatives of antipyrine as potential non-acidic anti-inflammatory, analgesic and antimicrobial agents” (Bioorg Med Chem, 2009).
In brackets after ≈: the same amount, converted by molar mass.

What was measured:
[1] = system: Staphylococcus aureus; assay: Antimicrobial activity against Staphylococcus aureus ATCC 6538 after 24 hrs by twofold serial dilution method; format: functional; conditions: ATCC 6538, 24 h
Outline: (§1)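 Broth microdilution in Müller–Hinton broth on compounds with agar-diffusion inhibition zones ≥14 mm (disks with 1 mg/mL in DMSO, 37 °C, 24 h, triplicate).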

[2] = system: Rattus norvegicus; assay: Antiinflammatory activity against formalin-induced paw edema in anaesthetized Albino rat acute inflammatory model at 20 mg/kg, po dosed 1 hr before formalin challenge assessed after 1 hr; format: functional
Outline: (§2)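 Rats in groups of five plus control; test compounds 20 mg/kg po, diclofenac Na 10 mg/kg po, given 1 h before 0.1 mL 2% formalin injected subplantar into left hind paw under light ether anaesthesia. Paw volume by water plethysmometer at 0 and 1, 2, 3, 4 h after formalin; % anti-inflammatory activity versus control; mean ± SE, N = 5.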

[3] = system: Rattus norvegicus; assay: Antiinflammatory activity against formalin-induced paw edema in anaesthetized Albino rat acute inflammatory model at 20 mg/kg, po dosed 1 hr before formalin challenge assessed after 2 hrs; format: functional; outline: as §2
[4] = system: Rattus norvegicus; assay: Antiinflammatory activity against formalin-induced paw edema in anaesthetized Albino rat acute inflammatory model at 20 mg/kg, po dosed 1 hr before formalin challenge assessed after 3 hrs; format: functional; outline: as §2
[5] = system: Rattus norvegicus; assay: Antiinflammatory activity against formalin-induced paw edema in anaesthetized Albino rat acute inflammatory model at 20 mg/kg, po dosed 1 hr before formalin challenge assessed after 4 hrs; format: functional; outline: as §2
[6] = system: Rattus norvegicus; assay: Antiinflammatory activity against formalin-induced paw edema in anaesthetized Albino rat sub-acute inflammatory model at 20 mg/kg, po measured on day 1; format: functional
Outline: (§3)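 Sub-acute paw edema: test compounds 20 mg/kg po daily for 7 days, diclofenac Na 10 mg/kg po; 0.1 mL 2% formalin injected subplantar into left hind paw under light ether anaesthesia on days 1 and 3, 1 h after dosing. Paw volume measured on day 1 and day 8; % anti-inflammatory activity; N = 5 rats.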

[7] = system: Rattus norvegicus; assay: Antiinflammatory activity against formalin-induced paw edema in anaesthetized Albino rat sub-acute inflammatory model at 20 mg/kg, po for 7 days measured on day 8; format: functional; outline: as §3
[8] = system: Rattus norvegicus; assay: Antiinflammatory activity against turpentine oil-induced granuloma pouch in anaesthetized Albino rat sub-acute inflammatory model at 20 mg/kg, po 1 hr before turpentine oil challenge for 7 days assessed after 8 days; format: functional
Outline: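 Dorsal subcutaneous pouch made in ether-anaesthetised rats with 2 mL air, then 0.5 mL turpentine oil. Test compounds 20 mg/kg po, diclofenac Na 10 mg/kg po, started 1 h before turpentine and continued 7 days. Exudate aspirated on day 8 under anaesthesia; volume measured; % inhibition = (Vcontrol − Vtreated)/Vcontrol × 100; N = 5.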

[9] = system: Rattus norvegicus; assay: Toxicity in Albino rat assessed as induction of gastric ulceration at 300 mg/kg, po twice a day after 2 hrs; format: organism-based, Stomach; set-up: dose 300 mg/kg, route oral; conditions: in vivo
Outline: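 Male albino rats (180–200 g), five per group, fasted 12 h with water ad libitum. Oral dosing at 300 mg/kg; the results text gives two doses at a 2 h interval, while the methods give two equal doses at 0 and 12 h over three days. Controls received 1% gum acacia orally. Rats were killed with ether 6 h after the last dose, and stomachs were inspected grossly for ulceration and hyperemia.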

[10] = Acute toxicity in Albino rat after 24 hrs; format: organism-based; conditions: in vivo, read-out: ALD50
Outline: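 Male rats, 180–200 g, groups of five, fasted 24 h before dosing; compounds given orally in graded doses of 0.1–3.0 g/kg; mortality recorded at each dose level after 24 h to estimate approximate acute lethal dose (ALD50).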

[11] = system: Rattus norvegicus; assay: Analgesic activity in Albino rat assessed as tail withdrawal response at 20 mg/kg, po after 1 hr; format: functional
Outline: (§4)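 Male albino rats, 120–150 g, groups of five plus untreated control; test compounds 20 mg/kg po, diclofenac Na 10 mg/kg po. Tail immersed in 55 °C water; withdrawal reaction time read 1, 2 and 3 h after dosing; percentage increase in reaction time over basal computed; mean ± SE of five animals.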

[12] = system: Rattus norvegicus; assay: Analgesic activity in Albino rat assessed as tail withdrawal response at 20 mg/kg, po after 2 hrs; format: functional; outline: as §4
[13] = system: Rattus norvegicus; assay: Analgesic activity in Albino rat assessed as tail withdrawal response at 20 mg/kg, po after 3 hrs; format: functional; outline: as §4
[14] = system: Bacillus subtilis; assay: Antimicrobial activity against Bacillus subtilis NRRL B-14819 after 24 hrs by twofold serial dilution method; format: functional; outline: as §1
[15] = system: Micrococcus luteus; assay: Antimicrobial activity against Micrococcus luteus ATCC 21881 after 24 hrs by twofold serial dilution method; format: functional; conditions: ATCC 21881, 24 h; outline: as §1
[16] = system: Escherichia coli; assay: Antimicrobial activity against Escherichia coli ATCC 25922 after 24 hrs by twofold serial dilution method; format: functional; conditions: ATCC 25922, 24 h; outline: as §1
[17] = system: Pseudomonas aeruginosa; assay: Antimicrobial activity against Pseudomonas aeruginosa ATCC 27853 after 24 hrs by twofold serial dilution method; format: functional; conditions: ATCC 27853, 24 h; outline: as §1
[18] = system: Klebsiella pneumoniae; assay: Antimicrobial activity against Klebsiella pneumoniae clinical isolate after 24 hrs by twofold serial dilution method; format: functional; outline: as §1

Compound | MIC [1] [mg/L] | Activity [2] [%] | Activity [3] [%] | Activity [4] [%] | Activity [5] [%] | Activity [6] [%] | Activity [7] [%] | Activity [8] [%] | Activity [9] | LD50 at 24 h [10] [mg/kg] | Activity [11] [%] | Activity [12] [%] | Activity [13] [%] | MIC [14] [mg/L] | MIC [15] [mg/L] | MIC [16] [mg/L] | MIC [17] [mg/L] | MIC [18] [mg/L]
Cc1c(NC(=O)CSc2nnc(NC(=S)Nc3ccc(Cl)cc3)s2)c(=O)n(-c2ccccc2)n1C | 100 (≈ 183 µM) |  |  |  |  |  |  |  |  |  |  |  |  |  |  |  |  | 
Cc1c(NC(=O)C2=C(N)N(c3ccccc3)C(=C(C#N)C#N)S2)c(=O)n(-c2ccccc2)n1C |  | 26 | 40 | 38 | 40 | 40 | 32 | 62 | Non-toxic | > 3000 | 27 | 46 | 72 | 100 (≈ 213 µM) |  |  |  | 
CCOC(=O)/C(C#N)=C1/SC(C(=O)Nc2c(C)n(C)n(-c3ccccc3)c2=O)=C(N)N1c1ccccc1 | 12.5 (≈ 24.2 µM) | 30 | 26 | 38 | 29 | 29 | 31 | 53 | Non-toxic | > 3000 | 32 | 50 | 67 | 12.5 (≈ 24.2 µM) | 25 (≈ 48.4 µM) | 50 (≈ 96.8 µM) | 50 (≈ 96.8 µM) | 50 (≈ 96.8 µM)
Cc1c(NC(=O)c2sc(=S)n(-c3ccc(Cl)cc3)c2N)c(=O)n(-c2ccccc2)n1C |  |  |  |  |  |  |  |  |  |  |  |  |  | 100 (≈ 212 µM) | 100 (≈ 212 µM) |  |  | 
Cc1c(NC(=O)CSc2nnc(NC(=S)Nc3ccccc3)s2)c(=O)n(-c2ccccc2)n1C | 100 (≈ 195 µM) | 26 | 31 | 21 | 26 | 23 | 20 | 19 | Non-toxic | > 3000 | 27 | 43 | 46 |  |  |  |  | 
Cc1nc2c(sc(=S)n2-c2ccc(Cl)cc2)c(=O)n1-c1c(C)n(C)n(-c2ccccc2)c1=O |  |  |  |  |  |  |  |  |  |  |  |  |  | 100 (≈ 202 µM) | 100 (≈ 202 µM) |  |  | 
Cc1c(NC(=O)c2sc(=S)n(-c3ccccc3)c2NC(=S)Nc2ccccc2)c(=O)n(-c2ccccc2)n1C | 50 (≈ 87.3 µM) | 30 | 37 | 41 | 40 | 40 | 39 | 65 | Non-toxic | > 3000 | 48 | 70 | 82 | 12.5 (≈ 21.8 µM) | 50 (≈ 87.3 µM) | 50 (≈ 87.3 µM) | 50 (≈ 87.3 µM) | 50 (≈ 87.3 µM)
Cc1c(NC(=O)/C(C#N)=C2\SC=C(c3ccc(Cl)cc3)N2c2ccccc2)c(=O)n(-c2ccccc2)n1C | 100 (≈ 185 µM) | 39 | 29 | 33 | 43 | 37 | 44 | 58 | Non-toxic | > 3000 | 22 | 43 | 43 |  |  |  |  | 
Cc1c(NC(=O)/C(C#N)=C2\SC=C(c3ccc(Cl)cc3)N2c2ccc(Cl)cc2)c(=O)n(-c2ccccc2)n1C |  | 35 | 40 | 41 | 29 | 29 | 39 | 60 | Non-toxic | > 3000 | 34 | 64 | 58 | 100 (≈ 174 µM) |  |  |  | 
Cc1c(NC(=O)CSc2nnc(N)s2)c(=O)n(-c2ccccc2)n1C |  | 26 | 43 | 49 | 38 | 29 | 39 | 62 | Non-toxic | > 3000 | 42 | 71 | 76 |  |  |  |  | 
CC(=O)Nc1nnc(SCC(=O)Nc2c(C)n(C)n(-c3ccccc3)c2=O)s1 | 100 (≈ 239 µM) | 43 | 37 | 46 | 43 | 29 | 39 | 60 | Non-toxic | > 3000 | 30 | 60 | 55 |  |  |  |  | 
Cc1c(NC(=O)c2sc(=S)n(-c3ccccc3)c2N)c(=O)n(-c2ccccc2)n1C |  | 35 | 37 | 41 | 43 | 20 | 34 | 50 | Non-toxic | > 3000 | 19 | 50 | 67 | 100 (≈ 229 µM) |  |  |  | 
Cc1c(NC(=O)/C(C#N)=C2\SC=C(c3ccc(Br)cc3)N2c2ccccc2)c(=O)n(-c2ccccc2)n1C |  |  |  |  |  |  |  |  |  |  |  |  |  | 100 (≈ 171 µM) |  |  |  | 
Cc1c(NC(=O)c2sc(=S)n(-c3ccc(Cl)cc3)c2NC(=S)Nc2ccccc2)c(=O)n(-c2ccccc2)n1C | 100 (≈ 165 µM) |  |  |  |  |  |  |  |  |  |  |  |  |  |  |  |  | 
Cc1c(NC(=O)c2sc(=S)n(-c3ccc(Cl)cc3)c2NC(=S)Nc2ccc(Cl)cc2)c(=O)n(-c2ccccc2)n1C |  |  |  |  |  |  |  |  |  |  |  |  |  | 100 (≈ 156 µM) |  |  |  | 
Cc1c(NC(=O)/C(C#N)=C2\SCC(=O)N2c2ccc(Cl)cc2)c(=O)n(-c2ccccc2)n1C | 50 (≈ 104 µM) |  |  |  |  |  |  |  |  |  |  |  |  | 25 (≈ 52.1 µM) | 12.5 (≈ 26 µM) | 25 (≈ 52.1 µM) | 50 (≈ 104 µM) | 100 (≈ 208 µM)
CCOC(=O)Nc1nnc(SCC(=O)Nc2c(C)n(C)n(-c3ccccc3)c2=O)s1 |  | 35 | 17 | 23 | 19 | 29 | 27 | 33 | Non-toxic | > 3000 | 17 | 15 | 28 | 100 (≈ 223 µM) |  |  |  | 
Cc1c(NC(=O)c2sc(=S)n(-c3ccc(Cl)cc3)c2NC(=O)Nc2ccccc2)c(=O)n(-c2ccccc2)n1C |  | 26 | 37 | 49 | 40 | 31 | 42 | 72 | Non-toxic | > 3000 | 18 | 49 | 44 | 100 (≈ 169 µM) |  |  |  | 
Cc1c(NC(=O)c2sc(=S)n(-c3ccccc3)c2NC(=S)Nc2ccc(Cl)cc2)c(=O)n(-c2ccccc2)n1C | 25 (≈ 41.2 µM) |  |  |  |  |  |  |  |  |  |  |  |  | 12.5 (≈ 20.6 µM) |  | 25 (≈ 41.2 µM) | 50 (≈ 82.3 µM) | 50 (≈ 82.3 µM)
CC1(C)S[C@@H]2[C@H](NC(=O)[C@H](N)c3ccccc3)C(=O)N2[C@H]1C(=O)O.O.O.O [AMPICILLIN TRIHYDRATE] | 6.25 |  |  |  |  |  |  |  |  |  |  |  |  | 12.5 | 12.5 | 6.25 | 12.5 | 12.5
